Source: ChEMBL document CHEMBL3769393, “Chiral pool synthesis and biological evaluation of C-furanosidic and acyclic LpxC inhibitors” (Eur J Med Chem, 2016)
One block for each compound: values may come before it.

Columns and labels:
[1] = Inhibition of Escherichia coli BL21(DE3) LpxC C63A mutant using UDP-3-O-(R-3-hydroxymyristoyl)-N-acetylglucosamine as substrate incubated for 30 mins by o-phthaldialdehyde-2-mercaptoethanol based fluorescence assay
Escherichia coli [2] = test: Antibacterial activity against Escherichia coli BL21(DE3) cells assessed as diameter of zone of growth inhibition after overnight incubation at 37 degC by agar disc diffusion clearance assay; type: functional
How it was run: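 Overnight LB broth cultures (37 °C, 200 rpm); 150 µL spread on LB agar. 6 mm filter discs loaded with 15 µL of 10 mM compound in DMSO. DMSO disc as negative control, CHIR-090 as positive control. Plates kept overnight at 37 °C, then diameter of the growth-inhibition zone measured.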

Escherichia coli [3] = test: Antibacterial activity against envA mutant Escherichia coli D22 cells assessed as diameter of zone of growth inhibition after overnight incubation at 37 degC by agar disc diffusion clearance assay; type: functional
How it was run: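 E. coli D22 (defective strain) grown overnight in LB broth at 37 °C, 200 rpm; 150 µL of overnight suspension spread on LB agar. 6 mm filter paper discs loaded with 15 µL compound (10 mM in DMSO); DMSO disc as negative control, CHIR-090 as positive control. Plates incubated overnight at 37 °C; growth-inhibition zone diameter measured.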

[4] = Inhibition of Escherichia coli BL21(DE3) LpxC C63A mutant using UDP-3-O-(R-3-hydroxymyristoyl)-N-acetylglucosamine as substrate incubated for 30 mins by Cheng-Prusoff equation analysis

SMILES: O=C(NO)[C@H]1O[C@H](c2ccc(C#Cc3ccccc3)cc2)[C@@H](O)[C@H]1O
IC50 [1]: 43 µM
diameter of the inhibition zone (DIZ) (Escherichia coli [2]): 6.8 mm
diameter of the inhibition zone (DIZ) (Escherichia coli [3]): 13.6 mm
Ki [4]: 5.9 µM

SMILES: O=C(NO)[C@@H]1O[C@H](c2ccc(C#CC#Cc3ccccc3)cc2)[C@@H](O)[C@H]1O
IC50 [1]: 5 µM
diameter of the inhibition zone (DIZ) (Escherichia coli [2]): 10.7 mm
diameter of the inhibition zone (DIZ) (Escherichia coli [3]): 14.5 mm
Ki [4]: 0.69 µM

SMILES: O=C(NO)[C@H]1O[C@@H](c2ccc(C#Cc3ccc(CN4CCOCC4)cc3)cc2)[C@@H](O)[C@H]1O
IC50 [1]: > 200 µM
diameter of the inhibition zone (DIZ) (Escherichia coli [2]): <6 mm
diameter of the inhibition zone (DIZ) (Escherichia coli [3]): 13.2 mm
Ki [4]: > 27.6 µM

SMILES: O=C(NO)[C@@H](CO)O[C@@H](CO)c1ccc(C#Cc2ccc(CN3CCOCC3)cc2)cc1
IC50 [1]: 180 µM
diameter of the inhibition zone (DIZ) (Escherichia coli [2]): <6 mm
diameter of the inhibition zone (DIZ) (Escherichia coli [3]): 20.3 mm
Ki [4]: 25 µM

SMILES: CC1(C)O[C@@H]2[C@H](O1)[C@H](c1ccc(C#Cc3ccc(CN4CCOCC4)cc3)cc1)O[C@@H]2C(=O)NO
IC50 [1]: > 200 µM
diameter of the inhibition zone (DIZ) (Escherichia coli [2]): <6 mm
diameter of the inhibition zone (DIZ) (Escherichia coli [3]): 14.7 mm
Ki [4]: > 27.6 µM

SMILES: O=C(NO)[C@H]1O[C@@H](c2ccc(C#Cc3ccccc3)cc2)[C@@H](O)[C@H]1O
IC50 [1]: > 200 µM
diameter of the inhibition zone (DIZ) (Escherichia coli [2]): <6 mm
diameter of the inhibition zone (DIZ) (Escherichia coli [3]): 6.5 mm
Ki [4]: > 27.6 µM

SMILES: O=C(NO)[C@H](CO)O[C@H](CO)c1ccc(C#CC#Cc2ccccc2)cc1
IC50 [1]: 1.7 µM
diameter of the inhibition zone (DIZ) (Escherichia coli [2]): 13.7 mm
diameter of the inhibition zone (DIZ) (Escherichia coli [3]): 21.3 mm
Ki [4]: 0.23 µM

SMILES: O=C(NO)[C@@H](CO)O[C@H](CO)c1ccc(C#Cc2ccc(CN3CCOCC3)cc2)cc1
IC50 [1]: 8 µM
diameter of the inhibition zone (DIZ) (Escherichia coli [2]): 16 mm
diameter of the inhibition zone (DIZ) (Escherichia coli [3]): 26.1 mm
Ki [4]: 1.1 µM

SMILES: O=C(NO)[C@@H]1O[C@@H](c2ccc(C#Cc3ccccc3)cc2)[C@@H](O)[C@H]1O
IC50 [1]: 24 µM
diameter of the inhibition zone (DIZ) (Escherichia coli [2]): <6 mm
diameter of the inhibition zone (DIZ) (Escherichia coli [3]): 18 mm
Ki [4]: 3.3 µM

SMILES: O=C(NO)[C@H](CO)O[C@H](CO)c1ccc(C#Cc2ccc(CN3CCOCC3)cc2)cc1
IC50 [1]: 2.6 µM
diameter of the inhibition zone (DIZ) (Escherichia coli [2]): 9.6 mm
diameter of the inhibition zone (DIZ) (Escherichia coli [3]): 20.4 mm
Ki [4]: 0.35 µM

SMILES: O=C(NO)[C@@H](CO)O[C@@H](CO)c1ccc(C#CC#Cc2ccccc2)cc1
IC50 [1]: 20 µM
diameter of the inhibition zone (DIZ) (Escherichia coli [2]): 7.1 mm
diameter of the inhibition zone (DIZ) (Escherichia coli [3]): 10.5 mm
Ki [4]: 2.7 µM

SMILES: O=C(NO)[C@H](CO)O[C@H](CO)c1ccc(C#Cc2ccccc2)cc1
IC50 [1]: > 200 µM
diameter of the inhibition zone (DIZ) (Escherichia coli [2]): <6 mm
diameter of the inhibition zone (DIZ) (Escherichia coli [3]): 16.2 mm
Ki [4]: > 27.6 µM

SMILES: O=C(NO)[C@H](CO)O[C@@H](CO)c1ccc(C#Cc2ccccc2)cc1
IC50 [1]: 150 µM
diameter of the inhibition zone (DIZ) (Escherichia coli [2]): 6.8 mm
diameter of the inhibition zone (DIZ) (Escherichia coli [3]): 21.3 mm
Ki [4]: 21 µM

SMILES: O=C(NO)[C@@H]1O[C@@H](c2ccc(C#CC#Cc3ccccc3)cc2)[C@@H](O)[C@H]1O
IC50 [1]: 15 µM
diameter of the inhibition zone (DIZ) (Escherichia coli [2]): <6 mm
diameter of the inhibition zone (DIZ) (Escherichia coli [3]): 15.7 mm
Ki [4]: 2.1 µM

SMILES: O=C(NO)[C@H]1O[C@@H](c2ccc(C#CC#Cc3ccccc3)cc2)[C@@H](O)[C@H]1O
IC50 [1]: 32 µM
diameter of the inhibition zone (DIZ) (Escherichia coli [2]): <6 mm
diameter of the inhibition zone (DIZ) (Escherichia coli [3]): 9 mm
Ki [4]: 4.4 µM

IC50 [1]: 42 µM
SMILES: O=C(NO)[C@@H]1O[C@H](c2ccc(C#Cc3ccc(CN4CCOCC4)cc3)cc2)[C@@H](O)[C@H]1O
diameter of the inhibition zone (DIZ) (Escherichia coli [2]): <6 mm
Ki [4]: 5.8 µM

SMILES: O=C(NO)c1ccc(-c2ccc(C#Cc3ccccc3)cc2)o1
diameter of the inhibition zone (DIZ) (Escherichia coli [2]): <6 mm
diameter of the inhibition zone (DIZ) (Escherichia coli [3]): 8 mm

SMILES: O=C(NO)[C@H]1O[C@H](c2ccc(C#Cc3ccc(CN4CCOCC4)cc3)cc2)[C@@H](O)[C@H]1O
IC50 [1]: 34 µM
diameter of the inhibition zone (DIZ) (Escherichia coli [2]): 9.8 mm
diameter of the inhibition zone (DIZ) (Escherichia coli [3]): 20.2 mm
Ki [4]: 4.7 µM

SMILES: O=C(NO)[C@@H]1C[C@H](O)[C@H](c2ccc(C#Cc3ccc(CN4CCOCC4)cc3)cc2)O1
IC50 [1]: 87 µM
diameter of the inhibition zone (DIZ) (Escherichia coli [2]): <6 mm
diameter of the inhibition zone (DIZ) (Escherichia coli [3]): 15.3 mm
Ki [4]: 12 µM

SMILES: CO[C@@H]1[C@H](O)[C@H](c2ccc(C#Cc3ccc(CN4CCOCC4)cc3)cc2)O[C@@H]1C(=O)NO
IC50 [1]: > 200 µM
diameter of the inhibition zone (DIZ) (Escherichia coli [2]): <6 mm
diameter of the inhibition zone (DIZ) (Escherichia coli [3]): 11.7 mm
Ki [4]: > 27.6 µM

SMILES: O=C(NO)[C@@H]1O[C@H](c2ccc(C#Cc3ccccc3)cc2)[C@@H](O)[C@H]1O
IC50 [1]: > 200 µM
diameter of the inhibition zone (DIZ) (Escherichia coli [2]): <6 mm
diameter of the inhibition zone (DIZ) (Escherichia coli [3]): 16.3 mm
Ki [4]: > 27.6 µM

SMILES: O=C(NO)[C@H](CO)O[C@@H](CO)c1ccc(C#Cc2ccc(CN3CCOCC3)cc2)cc1
IC50 [1]: 21 µM
diameter of the inhibition zone (DIZ) (Escherichia coli [2]): 14.3 mm
diameter of the inhibition zone (DIZ) (Escherichia coli [3]): 27.9 mm
Ki [4]: 2.9 µM

SMILES: CO[C@H]1[C@@H](O)[C@@H](C(=O)NO)O[C@H]1c1ccc(C#Cc2ccc(CN3CCOCC3)cc2)cc1
IC50 [1]: > 200 µM
diameter of the inhibition zone (DIZ) (Escherichia coli [2]): <6 mm
diameter of the inhibition zone (DIZ) (Escherichia coli [3]): 20.5 mm
Ki [4]: > 27.6 µM

SMILES: O=C(NO)[C@@H]1O[C@@H](c2ccc(C#Cc3ccc(CN4CCOCC4)cc3)cc2)[C@@H](O)[C@H]1O
IC50 [1]: 10 µM
diameter of the inhibition zone (DIZ) (Escherichia coli [2]): <6 mm
diameter of the inhibition zone (DIZ) (Escherichia coli [3]): 22.1 mm
Ki [4]: 1.4 µM

SMILES: O=C(NO)[C@@H](CO)O[C@@H](CO)c1ccc(C#Cc2ccccc2)cc1
IC50 [1]: > 200 µM
diameter of the inhibition zone (DIZ) (Escherichia coli [2]): <6 mm
diameter of the inhibition zone (DIZ) (Escherichia coli [3]): 9.3 mm
Ki [4]: > 27.6 µM

SMILES: O=C(NO)[C@H](CO)O[C@@H](CO)c1ccc(C#CC#Cc2ccccc2)cc1
IC50 [1]: 4.4 µM
diameter of the inhibition zone (DIZ) (Escherichia coli [2]): 9 mm
diameter of the inhibition zone (DIZ) (Escherichia coli [3]): 18 mm
Ki [4]: 0.6 µM
